Laboratory results from ChEMBL document CHEMBL1156745, “Exploration of O-spiroketal C-arylglucosides as novel and selective renal sodium-dependent glucose co-transporter 2 (SGLT2) inhibitors” (Bioorg Med Chem Lett, 2009).

Key:
[1] = biological target: T1, Sodium/glucose cotransporter 2 (Homo sapiens, UniProt P31639); assay: Inhibition of human SGLT2 transfected in HEK293.ETN cells assessed as AMG uptake after 1.5 hrs by scintillation counting; format: cell-based
T1 sequence (P31639 whole entry): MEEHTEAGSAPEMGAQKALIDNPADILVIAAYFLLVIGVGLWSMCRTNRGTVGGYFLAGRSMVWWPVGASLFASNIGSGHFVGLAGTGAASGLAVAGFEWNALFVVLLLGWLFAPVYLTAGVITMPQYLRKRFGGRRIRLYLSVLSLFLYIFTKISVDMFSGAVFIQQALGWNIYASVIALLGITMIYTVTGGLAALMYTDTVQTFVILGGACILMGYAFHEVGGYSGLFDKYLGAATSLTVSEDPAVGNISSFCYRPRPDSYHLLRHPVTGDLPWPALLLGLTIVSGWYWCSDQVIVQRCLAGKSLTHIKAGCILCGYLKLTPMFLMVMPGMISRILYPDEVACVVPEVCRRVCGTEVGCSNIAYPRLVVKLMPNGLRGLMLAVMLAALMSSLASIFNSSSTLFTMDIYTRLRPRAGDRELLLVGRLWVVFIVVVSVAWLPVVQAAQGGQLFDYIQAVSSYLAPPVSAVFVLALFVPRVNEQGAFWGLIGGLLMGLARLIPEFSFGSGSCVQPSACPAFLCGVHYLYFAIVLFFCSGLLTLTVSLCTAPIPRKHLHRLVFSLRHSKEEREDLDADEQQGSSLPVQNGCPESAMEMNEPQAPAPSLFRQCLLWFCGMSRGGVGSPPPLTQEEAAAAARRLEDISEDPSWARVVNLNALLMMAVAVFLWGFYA
Method in brief: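 Full-length human SGLT2 in pEAK15, stably expressed in HEK293.ETN (puromycin-selected clones). Cells plated 1 × 10⁵/well in DMEM/10% FBS, 48 h, 37 °C. Compound plus 40 µCi/mL [¹⁴C]AMG in sodium or sodium-free Tris/Hepes buffer pH 7.2, 1.5 h at 37 °C with shaking. Washed, uptake read by scintillation counting. Eight concentrations in triplicate. Sodium-free value subtracted from sodium value.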

[2] = biological target: T2, Sodium/glucose cotransporter 1 (Homo sapiens, UniProt P13866); assay: Inhibition of human SGLT1 transfected in COS-7 cells assessed as AMG uptake after 2 hrs by scintillation counting; format: cell-based
T2 sequence (P13866 whole entry): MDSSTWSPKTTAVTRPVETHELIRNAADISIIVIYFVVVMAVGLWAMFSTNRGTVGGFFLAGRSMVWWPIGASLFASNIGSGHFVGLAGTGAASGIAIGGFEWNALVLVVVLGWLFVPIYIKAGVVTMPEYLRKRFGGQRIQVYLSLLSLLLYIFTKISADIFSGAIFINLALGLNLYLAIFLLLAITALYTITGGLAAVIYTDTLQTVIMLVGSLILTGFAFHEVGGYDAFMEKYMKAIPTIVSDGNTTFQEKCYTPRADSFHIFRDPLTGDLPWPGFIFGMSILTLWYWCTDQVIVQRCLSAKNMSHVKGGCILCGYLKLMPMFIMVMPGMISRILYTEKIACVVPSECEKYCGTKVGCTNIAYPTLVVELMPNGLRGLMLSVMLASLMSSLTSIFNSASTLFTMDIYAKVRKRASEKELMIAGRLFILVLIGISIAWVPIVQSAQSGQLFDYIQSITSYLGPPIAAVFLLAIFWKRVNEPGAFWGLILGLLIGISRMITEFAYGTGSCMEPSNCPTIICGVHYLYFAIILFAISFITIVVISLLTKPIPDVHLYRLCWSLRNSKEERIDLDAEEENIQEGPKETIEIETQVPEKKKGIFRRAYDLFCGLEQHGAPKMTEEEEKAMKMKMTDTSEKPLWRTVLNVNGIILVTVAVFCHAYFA
Method in brief: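 Transient transfection of human SGLT1 plasmid into COS-7 cells, which were cryopreserved until use. Seeded at 1 × 10⁵ cells/well in DMEM + 10% FBS, 48 h at 37 °C, 5% CO₂. Exposed to inhibitor with 40 µCi/mL [¹⁴C]AMG in Na⁺ or Na⁺-free Tris/Hepes buffer pH 7.2 for 2 h at 37 °C, shaking. Eight concentrations, triplicate. Na⁺-dependent uptake taken as Na⁺ minus Na⁺-free signal.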

Mus musculus = assay: Toxicity in CD1 mouse assessed as induction of severe diarrhea at 25 mg/kg, po after 6 hrs; format: organism-based; parameters: dose 25 mg/kg, route oral; conditions: in vivo
Method in brief: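 CD1 mice given a single oral dose of 25 mg/kg. Watched for diarrhea at 6 h.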

Row | SMILES | IC50 [1] | IC50 [2] | Activity (Mus musculus)
1 | CCc1ccc(Cc2cc3c(cc2Cl)CO[C@]32O[C@H](COCC(F)(F)F)[C@@H](O)[C@H](O)[C@H]2O)cc1 | 0.07 µM | 14 µM | 
2 | CCc1ccc(C2(c3cc4c(cc3Cl)CO[C@]43O[C@H](CO)[C@@H](O)[C@H](O)[C@H]3O)CC2)cc1 | 0.0013 µM | 6 µM | 
3 | CCc1ccc(Cc2cc3c(cc2Cl)CO[C@]32O[C@H](CN)[C@@H](O)[C@H](O)[C@H]2O)cc1 | 0.1 µM | > 100 µM | 
4 | CCc1ccc(Cc2cc3c(cc2Cl)CO[C@]32O[C@H](COC)[C@@H](O)[C@H](O)[C@H]2O)cc1 | 0.0058 µM | 2.7 µM | 
5 | CCOc1cc(F)ccc1Cc1cc2c(cc1Cl)CO[C@]21O[C@H](CO)[C@@H](O)[C@H](O)[C@H]1O | 1 µM | 10 µM | 
6 | CCc1ccc(Cc2cc3c(cc2Cl)CO[C@]32O[C@H](CO)[C@@H](O)[C@H](O)[C@H]2O)cc1 | 0.0066 µM | 0.6 µM | Toxic
7 | CCOc1ccc(Cc2cc3c(cc2Cl)CO[C@]32O[C@H](CO)[C@@H](O)[C@H](O)[C@H]2O)cc1Cl | 0.068 µM | 10.5 µM | 
8 | CCOc1ccc(Cc2cc3c(cc2Cl)CO[C@]32O[C@H](CO)[C@@H](O)[C@H](O)[C@H]2O)c(C)c1 | > 1 µM | 1 µM | 
9 | Cc1cccc(Cc2cc3c(cc2Cl)CO[C@]32O[C@H](CO)[C@@H](O)[C@H](O)[C@H]2O)c1F | 0.0008 µM | 1.5 µM | 
10 | OC[C@H]1O[C@]2(OCc3cc(Cl)c(Cc4ccc(OC(F)(F)F)cc4)cc32)[C@H](O)[C@@H](O)[C@@H]1O | 0.0003 µM | 3.1 µM | 
11 | COc1ccc(Cc2cc3c(cc2Cl)CO[C@]32O[C@H](CO)[C@@H](O)[C@H](O)[C@H]2O)c(C)c1 | > 1 µM | 10 µM | 
12 | CCc1ccc(Cc2cccc3c2CO[C@]32O[C@H](CO)[C@@H](O)[C@H](O)[C@H]2O)cc1 | > 1 µM |  | 
13 | COc1ccc(Cc2cc3c(cc2Cl)CO[C@]32O[C@H](CO)[C@@H](O)[C@H](O)[C@H]2O)cc1 | 0.0025 µM | 0.2 µM | 
14 | CC(C)(C)c1ccc(Cc2cc3c(cc2Cl)CO[C@]32O[C@H](CO)[C@@H](O)[C@H](O)[C@H]2O)cc1 | 0.013 µM | 9.7 µM | 

Continued, in another order:

Row | IC50 [1] | IC50 [2] | SMILES | Activity (Mus musculus)
15 | 0.0065 µM | 1.3 µM | CCOc1ccc(Cc2cc3c(cc2Cl)CO[C@]32O[C@H](CO)[C@@H](O)[C@H](O)[C@H]2O)cc1 | 
16 | 0.01 µM | 1 µM | COc1c(C)cccc1Cc1cc2c(cc1Cl)CO[C@]21O[C@H](CO)[C@@H](O)[C@H](O)[C@H]1O | 
17 | 0.022 µM | 43 µM | CCc1ccc(C(=O)c2cc3c(cc2Cl)CO[C@]32O[C@H](CO)[C@@H](O)[C@H](O)[C@H]2O)cc1 | 
18 |  | 10 µM | CCOc1ccc(Cc2ccc3c(c2)[C@]2(OC3)O[C@H](CO)[C@@H](O)[C@H](O)[C@H]2O)cc1 | 
19 | 0.0071 µM | 2.5 µM | CC(C)c1ccc(Cc2cc3c(cc2Cl)CO[C@]32O[C@H](CO)[C@@H](O)[C@H](O)[C@H]2O)cc1 | 
20 | 0.0086 µM | 5.3 µM | CCc1ccc(Cc2cc3c(cc2F)CO[C@]32O[C@H](CO)[C@@H](O)[C@H](O)[C@H]2O)cc1 | 
21 | 0.1 µM | 1 µM | Cc1cc(F)ccc1Cc1cc2c(cc1Cl)CO[C@]21O[C@H](CO)[C@@H](O)[C@H](O)[C@H]1O | 
22 | 0.01 µM | 1 µM | CCc1ccc(Cc2cc3c(cc2Cl)CO[C@]32O[C@H](CN=[N+]=[N-])[C@@H](O)[C@H](O)[C@H]2O)cc1 | 
23 | > 1 µM | 10 µM | CCOc1ccc(Cc2cc3c(cc2Cl)CO[C@]32O[C@H](CO)[C@@H](O)[C@H](O)[C@H]2O)c(Cl)c1 | 
24 | 0.007 µM | 1.6 µM | CCc1ccc(C(F)(F)c2cc3c(cc2Cl)CO[C@]32O[C@H](CO)[C@@H](O)[C@H](O)[C@H]2O)cc1 | 
